According to ChEMBL document CHEMBL1127785, “[[omega-(Heterocyclylamino)alkoxy]benzyl]-2,4-thiazolidinediones as potent antihyperglycemic agents” (1994):
Calls of active or inactive are those of the source. No cut-off for these calls is given here.

Tests used:
[1] = tested on: Mus musculus; test: Percent reduction in area under glucose tolerance curve (AUC) was determined at 30 umol/kg dose of diet in mice; IA = No significant activity; assay type: functional, organism-based
How it was run: (§1)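 C57 Bl/6 ob/ob mice, 9–10 weeks old at purchase, 6–8 per group, kept at 26 ± 2 °C on a 12 h light/dark cycle. Compound was mixed into powdered diet, given fresh daily for 8 days. Mice were then fasted 5 h and given oral glucose 3 g/kg. Tail blood glucose was measured at 0, 45, 90 and 135 min by hexokinase/G6PDH. Read-out is % AUC reduction vs controls (trapezoid rule), Student's t-test.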

[2] = tested on: Mus musculus; test: Percent reduction in area under glucose tolerance curve at 300 uM/kg dose in diet of mice.; assay type: functional; how it was run: as §1
[3] = tested on: Mus musculus; test: Percent reduction in area under glucose tolerance curve (AUC) was determined at 3 umol/kg dose of diet in mice; IA = No significant activity; assay type: functional, organism-based; how it was run: as §1
[4] = tested on: Mus musculus; test: Percent reduction in area under glucose tolerance curve (AUC) was determined at 10 umol/kg dose of diet in mice; assay type: functional; how it was run: as §1
[5] = tested on: Mus musculus; test: Percent reduction in area under glucose tolerance curve at 100 uM/kg dose in diet of mice.; assay type: functional; how it was run: as §1
[6] = species: Mus musculus; test: No significant effect dose level on blood hemoglobin.; assay type: functional
How it was run: (§2)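 Blood hemoglobin content was measured in C57 Bl/6 ob/ob mice after 8 days of compound given by dietary admixture. The value is the highest dose (µmol/kg of diet) with no significant reduction in blood hemoglobin.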

[7] = species: Mus musculus; test: Antihyperglycemic potency dose producing approximately 25% reduction in area under glucose tolerance curve; assay type: functional; how it was run: as §1
[8] = tested on: Mus musculus; test: Percent reduction in area under glucose tolerance curve (AUC) was determined at 3 umol/kg dose of diet in mice; assay type: functional; how it was run: as §1
[9] = tested on: Mus musculus; test: Percent reduction in area under glucose tolerance curve (AUC) was determined at 30 umol/kg dose of diet in mice; assay type: functional; how it was run: as §1
[10] = tested on: Mus musculus; test: Percent reduction in area under glucose10 umol/kg dose of diet in mice; assay type: functional; how it was run: as §1
[11] = Selectivity ratio for Antihyperglycemic potency dose and No significant effect dose; assay type: functional
[12] = tested on: Mus musculus; test: Percent reduction in area under glucose tolerance curve (AUC) was determined at 300 umol/kg dose of diet in mice; IA = No significant activity; assay type: functional, organism-based; how it was run: as §1
[13] = tested on: Mus musculus; test: Percent reduction in area under glucose tolerance curve (AUC) was determined at 3000 umol/kg dose of diet in mice; assay type: functional; how it was run: as §1
[14] = tested on: Mus musculus; test: Percent reduction in area under glucose tolerance curve (AUC) was determined at 10 umol/kg dose of diet in mice; IA = No significant activity; assay type: functional, organism-based; how it was run: as §1
[15] = species: Mus musculus; test: No significant effect dose level on blood hemoglobin; assay type: functional; how it was run: as §2
[16] = tested on: Mus musculus; test: Percent reduction in area under glucose tolerance curve (AUC) was determined at 100 umol/kg dose of diet in mice; IA = No significant activity; assay type: functional, organism-based; how it was run: as §1
[17] = tested on: Mus musculus; test: Percent reduction in area under glucose tolerance curve (AUC) was determined at 1000 umol/kg dose of diet in mice; assay type: functional; how it was run: as §1
[18] = tested on: Mus musculus; test: Percent reduction in area under glucose tolerance curve (AUC) was determined at 1000 umol/kg dose of diet in mice; IA = No significant activity; assay type: functional, organism-based; how it was run: as §1

CN(CCOc1ccc(/C=C2\SC(=O)NC2=O)cc1)c1ccccn1
Reduction [1]: inactive | Reduction [2]: 47%

CN(CCOc1ccc(CC2SC(=O)NC2=O)cc1)c1nc2ccccc2s1 (stereo not drawn)
Reduction [3]: Not significant | Reduction [2]: 66% | Reduction [4]: 36% | Reduction [5]: 51%

CN(CCOc1ccc(CC2SC(=O)NC2=O)cc1)c1ccccn1 (stereo not drawn) [ROSIGLITAZONE]
Dose [6]: 300 µM/kg | Dose [7]: 3 µM/kg | Reduction [8]: 17% | Reduction [9]: 41% | Reduction [2]: 61% | Reduction [10]: 31% | Reduction [5]: 56% | Selectivity ratio [11]: 100

CC1(COc2ccc(CC3SC(=O)NC3=O)cc2)CCCCC1 (stereo not drawn) [CIGLITAZONE]
Reduction [12]: inactive | Reduction [13]: 41%

CN(CCOc1ccc(CC2SC(=O)NC2=O)cc1)c1nccc(-c2ccccc2)n1 (stereo not drawn)
Reduction [14]: Not significant

O=C(NCCOc1ccc(CC2SC(=O)NC2=O)cc1)Nc1ccc(Cl)cc1 (stereo not drawn)
Reduction [12]: Not significant

CC(=O)N(CCOc1ccc(CC2SC(=O)NC2=O)cc1)c1ncccn1 (stereo not drawn)
Reduction [9]: 19%

CN(CC(Oc1ccc(CC2SC(=O)NC2=O)cc1)c1ccccc1)c1nc2ccccc2o1 (stereo not drawn)
Reduction [1]: Not significant

Cc1csc(N(C)CCOc2ccc(CC3SC(=O)NC3=O)cc2)n1 (stereo not drawn)
Reduction [8]: 14% | Reduction [9]: 53% | Reduction [4]: 28%

Cc1nc(N(C)CCOc2ccc(CC3SC(=O)NC3=O)cc2)sc1C (stereo not drawn)
Reduction [9]: 47% | Reduction [14]: Not significant

Cc1c(C)c2c(c(C)c1O)CCC(C)(COc1ccc(CC3SC(=O)NC3=O)cc1)O2 (stereo not drawn) [TROGLITAZONE]
Dose [15]: 600 µM/kg | Dose [7]: 400 µM/kg | Reduction [16]: inactive | Reduction [2]: 20% | Selectivity ratio [11]: 1.5 | Reduction [13]: 48%

CN(CCOc1ccc(CC2SC(=O)NC2=O)cc1)C(=O)NCc1ccccc1 (stereo not drawn)
Reduction [1]: Not significant | Reduction [2]: 41%

O=C1NC(=O)C(Cc2ccc(OCCNc3ncccn3)cc2)S1 (stereo not drawn)
Reduction [9]: 15%

COc1cccc(N(C)CCOc2ccc(CC3SC(=O)NC3=O)cc2)n1 (stereo not drawn)
Reduction [1]: Not significant | Reduction [2]: 35%

CN(CCOc1ccc(CC2SC(=O)NC2=O)cc1)c1ccc(Cl)cn1 (stereo not drawn)
Reduction [1]: Not significant | Reduction [2]: 44%

Cc1ccnc(N(C)CCOc2ccc(CC3SC(=O)NC3=O)cc2)c1 (stereo not drawn)
Reduction [3]: Not significant | Reduction [9]: 34% | Reduction [2]: 41%

CN1C(=O)SC(Cc2ccc(OCCN(C)c3nc4ccccc4o3)cc2)C1=O (stereo not drawn)
Reduction [16]: Not significant | Reduction [17]: 42%

Cc1sc(N(C)CCOc2ccc(CC3SC(=O)NC3=O)cc2)nc1-c1ccccc1 (stereo not drawn)
Reduction [9]: 20% | Reduction [14]: Not significant | Reduction [5]: 37%

Cc1cccc(N(C)CCOc2ccc(CC3SC(=O)NC3=O)cc2)n1 (stereo not drawn)
Reduction [1]: Not significant | Reduction [2]: 33%

CN(CCOc1ccc(/C=C2\SC(=O)NC2=O)cc1)c1nc2ccccc2o1
Reduction [2]: 30%

CN(CCCCOc1ccc(CC2SC(=O)NC2=O)cc1)c1nc2ccccc2o1 (stereo not drawn)
Reduction [1]: Not significant | Reduction [2]: 25%

CCc1ccc(CCOc2ccc(CC3SC(=O)NC3=O)cc2)nc1 (stereo not drawn) [PIOGLITAZONE]
Reduction [16]: inactive | Reduction [17]: 62% | Reduction [2]: 35% | Reduction [13]: 63%

CN(CCOc1ccc(CC2SC(=O)NC2=O)cc1)/C(=N/c1ccccc1)NC#N (stereo not drawn)
Reduction [12]: Not significant

COc1ccc(NC(=O)NCCOc2ccc(CC3SC(=O)NC3=O)cc2)cc1 (stereo not drawn)
Reduction [12]: Not significant

Cc1nc(N(C)CCOc2ccc(CC3SC(=O)NC3=O)cc2)sc1-c1ccccc1 (stereo not drawn)
Dose [6]: <300 µM/kg | Dose [7]: 3 µM/kg | Reduction [8]: 33% | Reduction [4]: 27% | Reduction [5]: 39% | Selectivity ratio [11]: < 100

CN(CCOc1ccc(CC2SC(=O)NC2=O)cc1)c1nccs1 (stereo not drawn)
Reduction [14]: Not significant | Reduction [5]: 58%

O=C1NC(=O)C(Cc2ccc(OCCNc3nc4ccccc4o3)cc2)S1 (stereo not drawn)
Reduction [1]: Not significant | Reduction [5]: 44%

O=C(NCCOc1ccc(CC2SC(=O)NC2=O)cc1)Nc1ccc(F)cc1 (stereo not drawn)
Reduction [18]: Not significant

CN(CCOc1ccc(CC2SC(=O)NC2=O)cc1)c1ccc([N+](=O)[O-])cn1 (stereo not drawn)
Reduction [1]: Not significant

CN(CCOc1ccc(CC2SC(=O)NC2=O)cc1)c1nc2ccccc2o1 (stereo not drawn) [BRL-48482]
Dose [6]: 30 µM/kg | Dose [7]: 3 µM/kg | Reduction [9]: 52% | Reduction [2]: 42% | Reduction [5]: 57% | Selectivity ratio [11]: 10

CN(CCOc1ccc(CC2SC(=O)NC2=O)cc1)c1ncccn1 (stereo not drawn)
Dose [15]: 100 µM/kg | Dose [7]: 10 µM/kg | Reduction [8]: 18% | Reduction [4]: 18% | Reduction [5]: 43% | Selectivity ratio [11]: 10

Cc1nc(N(C)CCOc2ccc(CC3SC(=O)NC3=O)cc2)oc1C (stereo not drawn)
Reduction [3]: Not significant | Reduction [9]: 33% | Reduction [4]: 16%

Cc1ccc(N(C)CCOc2ccc(CC3SC(=O)NC3=O)cc2)nc1 (stereo not drawn)
Reduction [9]: 18% | Reduction [2]: 35% | Reduction [5]: 19%

CN(CCOc1ccc(CC2[Se]C(=O)NC2=O)cc1)c1nc2ccccc2o1 (stereo not drawn)
Reduction [14]: Not significant | Reduction [5]: 45%

CN(CCOc1ccc(CC2SC(=O)NC2=O)cc1)c1ncc(-c2ccccc2)o1 (stereo not drawn)
Reduction [9]: 22% | Reduction [4]: 20%

CN(CCOc1ccc(C2SC(=O)NC2=O)cc1)c1nc2ccccc2o1 (stereo not drawn)
Reduction [18]: inactive

CN(CCOc1ccc(CC2SC(=O)NC2=O)cc1)c1nc(-c2ccccc2)cs1 (stereo not drawn)
Reduction [1]: Not significant | Reduction [5]: 34%

CN(CCOc1ccc(CCC2SC(=O)NC2=O)cc1)c1nc2ccccc2o1 (stereo not drawn)
Reduction [16]: Not significant

CN(CCOc1ccc(CC2SC(=O)NC2=O)cc1)C(=O)Nc1ccccc1 (stereo not drawn)
Reduction [2]: 27%

CN(CCOc1ccc(CC2OC(=O)NC2=O)cc1)c1nc2ccccc2o1 (stereo not drawn)
Reduction [17]: 52% | Reduction [1]: Not significant | Reduction [2]: 41% | Reduction [5]: 23%

CN(CCOc1ccc(CC2SC(=O)NC2=O)cc1)c1ccc(N)cn1 (stereo not drawn)
Reduction [1]: Not significant

O=C(NCCOc1ccc(CC2SC(=O)NC2=O)cc1)Nc1ccccc1 (stereo not drawn)
Reduction [17]: 58% | Reduction [5]: 21%

CN(CC(O)COc1ccc(CC2SC(=O)NC2=O)cc1)c1nc2ccccc2o1 (stereo not drawn)
Reduction [16]: Not significant

CC(COc1ccc(CC2SC(=O)NC2=O)cc1)N(C)c1nc2ccccc2o1 (stereo not drawn)
Reduction [16]: Not significant | Reduction [2]: 38%

O=C1NC(=O)C(Cc2ccc(OCCNC(=S)Nc3ccccc3)cc2)S1 (stereo not drawn)
Reduction [17]: 43% | Reduction [1]: Not significant | Reduction [5]: 10%

CN(CCCOc1ccc(CC2SC(=O)NC2=O)cc1)c1nc2ccccc2o1 (stereo not drawn)
Reduction [16]: inactive | Reduction [2]: 32%

CN(CCOc1ccc(CC2SC(=O)NC2=O)cc1)c1ncccc1Cl (stereo not drawn)
Reduction [9]: 15% | Reduction [2]: 40%

CN(CCSc1ccc(CC2SC(=O)NC2=O)cc1)c1nc2ccccc2o1 (stereo not drawn)
Reduction [5]: 20%

CN(CCOc1ccc(CC2SC(=O)NC2=O)cc1)c1ccncc1 (stereo not drawn)
Reduction [14]: Not significant

O=C(NCCOc1ccc(CC2SC(=O)NC2=O)cc1)Nc1ccc(Cl)c(Cl)c1 (stereo not drawn)
Reduction [12]: Not significant

CN(CCOc1ccc(CC2CC(=O)NC2=O)cc1)c1nc2ccccc2o1 (stereo not drawn)
Reduction [12]: Not significant

CN(CCOc1ccc(CC2SC(=O)NC2=O)cc1)c1cnccn1 (stereo not drawn)
Reduction [14]: Not significant | Reduction [5]: 46%

CC(C)N(CCOc1ccc(CC2SC(=O)NC2=O)cc1)c1nc2ccccc2o1 (stereo not drawn)
Reduction [5]: 20%

CC(CN(C)c1nc2ccccc2o1)Oc1ccc(CC2SC(=O)NC2=O)cc1 (stereo not drawn)
Reduction [12]: Not significant

O=C1NC(=O)C(Cc2ccc(OCCN(Cc3ccccc3)c3nc4ccccc4s3)cc2)S1 (stereo not drawn)
Reduction [16]: Not significant | Reduction [2]: 56%
